In data set [1] the test system is Plasmodium falciparum. The experiment in a line: In vitro antimalarial activity against Plasmodium falciparum FG3. It is filed as functional, organism-based. In short, it runs like this:
(§1)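 Young trophozoite-stage P. falciparum cultures were exposed to drug at 0.001–10 μg/mL for 48 h, in triplicate. [³H]hypoxanthine uptake by schizonts was measured by scintillation counting, with drug-free cultures as controls. IC50 was taken from the regression line through mean dpm between maximum and minimum values, and given as mean and SD over n experiments.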

Data set [2] relates to Plasmodium falciparum. The data set can be described thus: In vitro antimalarial activity against Plasmodium falciparum SGE2. It is filed as functional, organism-based. The method, boiled down:
as §1

Data set [3] relates to Plasmodium falciparum. The data set can be described thus: In vitro antimalarial activity against Plasmodium falciparum FCM6. The format is functional, organism-based. In short, it runs like this: as §1
Data set [4] concerns Plasmodium falciparum. The data set can be described thus: In vitro antimalarial activity against Plasmodium falciparum FCM17 parasite. It is filed as functional, organism-based. In short, it runs like this:
as §1

The nature of data set [5]: Compound was tested antimalarial activity in mice (Mus musculus), infected with Plasmodium berghei N., activity is expressed as the mortality rate at a concentration of 1 mg/kg. in experiment 1; 5 out of 5. The note with it: in vivo. More on the design: dose 1 mg/kg. The format is ADME, organism-based.
Data set [6] relates to Plasmodium falciparum. The experiment in a line: In vitro antimalarial activity against Plasmodium falciparum FG4. The format is functional, organism-based. In short, it runs like this:
as §1

Data set [7] has as its system Plasmodium falciparum. The experiment in a line: In vitro antimalarial activity against Plasmodium falciparum FG2 parasite. It is filed as functional, organism-based. The method, boiled down:
as §1

Data set [8] can be described thus: Compound was tested antimalarial activity in mice (Mus musculus), infected with Plasmodium berghei N., activity is expressed as the mortality rate at a concentration of 10 mg/kg. in experiment 1; 0 out of 5. More on the design: dose 10 mg/kg. The settings on record: in vivo. The format is ADME, organism-based.
For data set [9], the system named is Plasmodium falciparum. The data set can be described thus: In vitro antimalarial activity against Plasmodium falciparum FG1. The format is functional, organism-based. In short, it runs like this:
as §1

Data set [10] relates to Mus musculus. The experiment in a line: Compound was tested for the antimalarial activity in mice (Mus musculus), infected with Plasmodium yoelii NS., activity is expressed as the percent of parasitaemia observed in mice (Mus musculus) at end of 4-day test at a concentration of 1 mg/kg in experiment 2. It is filed as functional, organism-based. Also noted: dose 1 mg/kg. In short, it runs like this:
(§2)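 4-day suppressive test in female Swiss mice (25 g), infected at day 0 with 10⁷ parasitized RBC from a donor at 20–30% parasitemia. Drug given subcutaneously in PBS once daily, days 0–3; dose in chloroquine base equivalents. Controls received PBS. Parasitemia was counted on 1000 RBC in Giemsa-stained thin films at day 4 and expressed as percent of control-mouse parasitemia.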

Data set [11] relates to Mus musculus. The data set can be described thus: Compound was tested for the antimalarial activity in mice (Mus musculus), infected with Plasmodium berghei N., activity is expressed as the percent of parasitaemia observed in mice (Mus musculus) at end of 4-day test at a concentration of 10 mg/kg in experiment 1. The format is functional, organism-based. Also noted: dose 10 mg/kg. The method, boiled down: as §2

Data set [12] relates to Mus musculus. The data set can be described thus: Compound was tested for the antimalarial activity in mice (Mus musculus), infected with Plasmodium yoelii NS., activity is expressed as the percent of parasitaemia observed in mice (Mus musculus) at end of 4-day test at a concentration of 10 mg/kg in experiment 2. More on the design: dose 10 mg/kg. It is filed as functional, organism-based. The method, boiled down: as §2

Data set [13] has as its system Mus musculus. The experiment in a line: Compound was tested for the antimalarial activity in mice (Mus musculus), infected with Plasmodium berghei N., activity is expressed as the percent of parasitaemia observed in mice (Mus musculus) at end of 4 day test at a concentration of 10 mg/kg in experiment 2. The format is functional, organism-based. More on the design: dose 10 mg/kg. The method, boiled down:
as §2

The subject of data set [14] is Mus musculus. The experiment in a line: Compound was tested for the antimalarial activity in mice (Mus musculus), infected with Plasmodium yoelii NS., activity is expressed as the percent of parasitaemia observed in mice (Mus musculus) at end of 4-day test at a concentration of 10 mg/kg in experiment 1. The format is functional, organism-based. More on the design: dose 10 mg/kg. The method, boiled down: as §2

In data set [15] the test system is Mus musculus. The experiment in a line: Compound was tested for the antimalarial activity in mice (Mus musculus), infected with Plasmodium berghei N., activity is expressed as the percent of parasitaemia observed in mice (Mus musculus) at end of 4-day test at a concentration of 1 mg/kg in experiment 2. Also noted: dose 1 mg/kg. The format is functional, organism-based. In short, it runs like this:
as §2

Data set [16] deals with Mus musculus. The data set can be described thus: Compound was tested for the antimalarial activity in mice (Mus musculus), infected with Plasmodium berghei N., activity is expressed as the percent of parasitaemia observed in mice (Mus musculus) at end of 4 day test at a concentration of 1 mg/kg in experiment 1. The format is functional, organism-based. More on the design: dose 1 mg/kg. The method, boiled down: as §2

Data set [17] concerns Mus musculus. The experiment in a line: Compound was tested for the antimalarial activity in mice (Mus musculus), infected with Plasmodium yoelii NS., activity is expressed as the percent of parasitaemia observed in mice (Mus musculus) at end of 4-day test at a concentration of 1 mg/kg in experiment 1. It is filed as functional, organism-based. More on the design: dose 1 mg/kg. The method, boiled down:
as §2

Data set [18] deals with Mus musculus. The data set can be described thus: Antimalarial activity in mice (Mus musculus), infected with Plasmodium yoelii NS., activity is expressed as the percent of parasitaemia observed in mice (Mus musculus) at end of 4 day test at a concentration of 1 mg/kg in experiment 2. It is filed as functional. In short, it runs like this: as §2
Data set [19] concerns Mus musculus. The experiment in a line: Antimalarial activity in mice (Mus musculus), infected with Plasmodium berghei N. activity is expressed as the percent of parasitaemia observed in mice (Mus musculus) at end of 4-day test at a concentration of 10 mg/kg in experiment 1. The format is functional. In short, it runs like this: as §2
Data set [20] deals with Mus musculus. The data set can be described thus: Antimalarial activity in mice (Mus musculus), infected with Plasmodium yoelii NS. activity is expressed as the percent of parasitaemia observed in mice (Mus musculus) at end of 4-day test at a concentration of 1 mg/kg in experiment 1. The format is functional. In short, it runs like this:
as §2

Data set [21] concerns Mus musculus. The data set can be described thus: Antimalarial activity in mice (Mus musculus), infected with Plasmodium berghei N. activity is expressed as the percent of parasitaemia observed in mice (Mus musculus) at end of 4-day test at a concentration of 10 mg/kg in experiment 2. The format is functional. In short, it runs like this: as §2
Data set [22] has as its system Mus musculus. The data set can be described thus: Antimalarial activity in mice (Mus musculus), infected with Plasmodium berghei N. activity is expressed as the percent of parasitaemia observed in mice (Mus musculus) at end of 4-day test at a concentration of 1 mg/kg in experiment 2. It is filed as functional. In short, it runs like this:
as §2

The test system of data set [23] is Mus musculus. The experiment in a line: Antimalarial activity in mice (Mus musculus), infected with Plasmodium yoelii NS., activity is expressed as the percent of parasitaemia observed in mice (Mus musculus) at end of 4-day test at a concentration of 10 mg/kg in experiment 1. It is filed as functional. In short, it runs like this:
as §2

For data set [24], the system named is Mus musculus. The data set can be described thus: Antimalarial activity in mice (Mus musculus), infected with Plasmodium yoelii NS. activity is expressed as the percent of parasitaemia observed in mice (Mus musculus) at end of 4-day test at a concentration of 10 mg/kg in experiment 2. It is filed as functional. The method, boiled down: as §2
The test system of data set [25] is Mus musculus. The data set can be described thus: Antimalarial activity in mice (Mus musculus), infected with Plasmodium berghei N. activity is expressed as the percent of parasitaemia observed in mice (Mus musculus) at end of 4-day test at a concentration of 1 mg/kg in experiment 1. It is filed as functional. The method, boiled down:
as §2

What is called IC50 is the point on the concentration scale where inhibition reaches its midpoint. Low values mean greater potency, high ones weaker potency. As for “7-Chloro-4-[[[2-[(N,N-methyl amino)]ferrocenyl]methyl]amino]quinoline; bis-(2,3-Dihydroxy-succinic acid) [listing 1 of 2 here]”, the concentration for half-maximal inhibition (IC50) worked out at 0.095 µg/mL with Plasmodium falciparum [1]; 0.16 µg/mL in the data set with Plasmodium falciparum [2]; 0.061 µg/mL in the data set with Plasmodium falciparum [3]; 0.177 µg/mL in the data set on Plasmodium falciparum [4]; 0.057 µg/mL with Plasmodium falciparum [6]; 0.059 µg/mL in the data set on Plasmodium falciparum [7]. Besides, the IC50 in the data set with Plasmodium falciparum [9] was 0.067 µg/mL. Also, the Mortality is reported as 5 in data set [5] and 0 in data set [8].
On to “7-Chloro-4-[[[2-[(N,N-methyl amino)]ferrocenyl]methyl]amino]quinoline; bis-(2,3-Dihydroxy-succinic acid) [listing 2 of 2 here]”, for which the Parasitemia stood at 109% in the data set with Mus musculus [10]; 0% in the data set with Mus musculus [11]; 0% in the data set on Mus musculus [12]; 0% in the data set on Mus musculus [13]; 0.3% in the data set with Mus musculus [14]; 75.8% in the data set with Mus musculus [15]. Moreover, the Parasitemia in the data set on Mus musculus [16] was determined as 75.5%; in the data set on Mus musculus [17] it was 125%.
Take `CCN(CC)CCCC(C)Nc1ccnc2cc(Cl)ccc12` (stereo not given) [CHLOROQUINE]: the Parasitemia in the data set on Mus musculus [18] turned out to be 76.6%; in the data set with Mus musculus [19], 2.08%; in the data set on Mus musculus [20] it was 64.7%; with Mus musculus [21], 0.59%; in the data set on Mus musculus [22], 60.1%; with Mus musculus [23] it was 0%. For the same compound, the Parasitemia in the data set on Mus musculus [24] came out at 0%; in the data set on Mus musculus [25], 69.2%.

These data come from ChEMBL document CHEMBL1130229, “Synthesis and antimalarial activity in vitro and in vivo of a new ferrocene-chloroquine analogue” (J Med Chem, 1997).
